# Results reported in ChEMBL document CHEMBL4834419 (J Med Chem, 2021).
# The source made the active and inactive calls. The calls are words filed in the database; no cut-off is given here.
# Biological target: T1, Retinoic acid receptor RXR-alpha (Homo sapiens, UniProt P19793)
# T1 sequence (P19793 whole entry): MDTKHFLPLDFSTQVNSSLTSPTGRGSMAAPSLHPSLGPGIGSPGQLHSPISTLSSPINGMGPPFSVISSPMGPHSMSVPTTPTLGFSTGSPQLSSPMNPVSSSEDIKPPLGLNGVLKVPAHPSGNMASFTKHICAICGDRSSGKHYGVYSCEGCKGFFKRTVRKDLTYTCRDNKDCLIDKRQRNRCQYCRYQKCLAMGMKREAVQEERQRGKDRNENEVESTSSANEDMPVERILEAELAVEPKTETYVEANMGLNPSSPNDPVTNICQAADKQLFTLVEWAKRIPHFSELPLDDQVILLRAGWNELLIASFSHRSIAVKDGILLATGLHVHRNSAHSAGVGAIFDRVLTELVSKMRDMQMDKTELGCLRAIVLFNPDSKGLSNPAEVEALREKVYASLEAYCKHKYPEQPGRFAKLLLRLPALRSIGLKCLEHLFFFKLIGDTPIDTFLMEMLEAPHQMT
# Experiment: Agonist activity at human RXRalpha transfected in human HEK293T cells co-expressing pFR/pRL-Luc incubated for 14 to 16 hrs by hybrid reporter gene assay
# Assay type: cell-based
# Conditions: not given
row,Structure (SMILES),EC50 [nM]
1,O=C(O)CCc1nc(-c2cc(Cl)cc(Cl)c2)c(-c2cc(Cl)cc(Cl)c2)o1,1030
2,O=C(O)CCc1nc(-c2ccc(Cl)cc2)c(-c2cc(Cl)cc(Cl)c2)o1,180
3,O=C(O)CCc1nc(-c2ccccc2)c(-c2cccc(Cl)c2Cl)o1,1200
4,O=C(O)CCc1nc(-c2ccc(Cl)cc2)c(-c2ccccc2)o1,1300
5,Cc1ccc(-n2nc(CCC(=O)O)cc2-c2cc(Cl)cc(Cl)c2)cc1,2500
6,O=C(O)CCCCc1nc(-c2ccccc2)c(-c2ccccc2)o1,8400
7,O=C(O)CCc1nc(-c2ccccc2Cl)c(-c2ccccc2)o1,36000
8,O=C(O)CCc1nc(-c2ccccc2)c(-c2ccc(Cl)c(Cl)c2)o1,510

# Biological target: T2, Retinoic acid receptor RXR-beta (Homo sapiens, UniProt P28702)
# T2 sequence (P28702 whole entry): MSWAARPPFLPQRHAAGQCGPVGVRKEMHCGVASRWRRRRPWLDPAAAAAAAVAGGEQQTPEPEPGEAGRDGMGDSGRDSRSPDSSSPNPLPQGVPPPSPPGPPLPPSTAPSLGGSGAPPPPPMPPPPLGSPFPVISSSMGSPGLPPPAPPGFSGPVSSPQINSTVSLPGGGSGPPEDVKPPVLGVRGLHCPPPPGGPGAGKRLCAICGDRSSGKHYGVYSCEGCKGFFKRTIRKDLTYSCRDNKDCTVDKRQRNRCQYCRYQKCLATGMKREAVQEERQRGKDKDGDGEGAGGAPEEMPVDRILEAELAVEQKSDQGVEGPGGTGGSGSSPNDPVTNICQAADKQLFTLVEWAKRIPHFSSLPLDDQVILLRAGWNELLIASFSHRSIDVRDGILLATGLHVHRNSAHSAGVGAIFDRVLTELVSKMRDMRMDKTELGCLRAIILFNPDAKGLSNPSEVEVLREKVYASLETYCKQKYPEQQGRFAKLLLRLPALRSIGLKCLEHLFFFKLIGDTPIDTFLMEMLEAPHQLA
# Experiment: Agonist activity at human RXRbeta transfected in human HEK293T cells co-expressing pFR/pRL-Luc incubated for 14 to 16 hrs by hybrid reporter gene assay
# Assay type: cell-based
# Conditions: not given
row,Structure (SMILES),EC50 [nM]
1,O=C(O)CCc1nc(-c2ccccc2)c(-c2cccc(Cl)c2)o1,600
2,O=C(O)CCc1cc(-c2cc(C(F)(F)F)cc(C(F)(F)F)c2)n(-c2ccc(Cl)cc2)n1,270
3,O=C(O)CCc1nc(-c2cc(Cl)cc(Cl)c2)c(-c2ccccc2)o1,3400
4,Cc1cccc(-c2nc(CCC(=O)O)oc2-c2ccccc2)c1,4800
5,CC(C)(C)c1cc(-c2oc(CCC(=O)O)nc2-c2ccccc2)cc(C(C)(C)C)c1,130
6,O=C(O)CCc1nc(-c2ccccc2)c(-c2ccccc2)o1 [OXAPROZIN],25000
7,O=C(O)CCc1nc(-c2cc(Cl)cc(Cl)c2)c(-c2cc(Cl)cc(Cl)c2)o1,1500
8,O=C(O)CCc1nc(-c2ccc(Cl)cc2)c(-c2cc(Cl)cc(Cl)c2)o1,290
9,Cc1ccc(-c2nc(CCC(=O)O)oc2-c2ccccc2)cc1,14400
10,O=C(O)CCc1nc(-c2ccc(Cl)cc2)c(-c2ccccc2)o1,2400
11,O=C(O)CCc1nc(-c2ccccc2)c(-c2cc(F)cc(F)c2)o1,50
12,Cc1ccc(-n2nc(CCC(=O)O)cc2-c2cc(Cl)cc(Cl)c2)cc1,1400
13,O=C(O)CCCCc1nc(-c2ccccc2)c(-c2ccccc2)o1,12400
14,O=C(O)CCc1nc(-c2ccccc2Cl)c(-c2ccccc2)o1,48000
15,O=C(O)CCc1nc(-c2ccccc2)c(-c2ccc(Cl)c(Cl)c2)o1,870

# Biological target: T3, Retinoic acid receptor RXR-gamma (Homo sapiens, UniProt P48443)
# T3 sequence (P48443 whole entry): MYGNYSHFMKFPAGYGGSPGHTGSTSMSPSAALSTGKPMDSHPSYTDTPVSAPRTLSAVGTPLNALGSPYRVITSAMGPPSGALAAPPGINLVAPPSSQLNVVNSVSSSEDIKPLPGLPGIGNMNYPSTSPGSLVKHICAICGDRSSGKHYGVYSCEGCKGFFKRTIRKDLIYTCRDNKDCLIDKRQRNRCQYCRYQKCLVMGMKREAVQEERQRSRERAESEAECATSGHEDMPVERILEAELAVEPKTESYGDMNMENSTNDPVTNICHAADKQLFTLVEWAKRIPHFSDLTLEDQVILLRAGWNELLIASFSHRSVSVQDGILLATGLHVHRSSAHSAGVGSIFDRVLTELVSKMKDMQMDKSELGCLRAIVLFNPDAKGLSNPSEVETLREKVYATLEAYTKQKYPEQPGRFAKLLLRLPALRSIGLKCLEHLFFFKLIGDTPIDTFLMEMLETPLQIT
# Experiment: Agonist activity at human RXRgamma transfected in human HEK293T cells co-expressing pFR/pRL-Luc incubated for 14 to 16 hrs by hybrid reporter gene assay
# Assay type: cell-based
# Conditions: not given
row,Structure (SMILES),EC50 [nM]
1,O=C(O)CCc1cc(-c2cc(C(F)(F)F)cc(C(F)(F)F)c2)n(-c2ccc(Cl)cc2)n1,460
2,O=C(O)CCc1nc(-c2cc(Cl)cc(Cl)c2)c(-c2ccccc2)o1,2800
3,O=C(O)CCc1nc(-c2ccccc2)c(-c2ccc(Cl)cc2)o1,19000
4,CC(C)(C)c1cc(-c2oc(CCC(=O)O)nc2-c2ccccc2)cc(C(C)(C)C)c1,500
5,O=C(O)CCc1cc(-c2cc(Cl)cc(Cl)c2)n(-c2ccccc2)n1,1600
6,O=C(O)CCc1nc(-c2ccccc2)c(-c2ccccc2)o1 [OXAPROZIN],40100
7,O=C(O)CCc1nc(-c2ccc(Cl)cc2)c(-c2cc(Cl)cc(Cl)c2)o1,400
8,O=C(O)CCc1nc(-c2ccccc2)c(-c2cccc(Cl)c2Cl)o1,3200
9,Cc1ccc(-c2nc(CCC(=O)O)oc2-c2ccccc2)cc1,> 100000
10,O=C(O)CCc1nc(-c2ccc(Cl)cc2)c(-c2ccccc2)o1,1400
11,Cc1ccc(-n2nc(CCC(=O)O)cc2-c2cc(Cl)cc(Cl)c2)cc1,3000
12,O=C(O)CCc1nc(-c2ccccc2)c(-c2ccc(Cl)c(Cl)c2)o1,1500

# Biological target: T4, Retinoic acid receptor RXR-alpha (Homo sapiens) (UniProt P19793)
# T4 sequence (whole entry): T1 sequence (P19793 whole entry)
# Experiment: Agonist activity at human RXRalpha transfected in human HEK293T cells co-expressing pFR/pRL-Luc at 30 uM incubated for 14 to 16 hrs by hybrid reporter gene assay
# Assay type: cell-based
# Conditions: time 14-16 hrs
# Procedure, shortened: (§1)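 Gal4 hybrid reporter assay in HEK293T cells, seeded 24 h before transfection (Lipofectamine LTX, Opti-MEM) with pFR-Luc, pRL-SV40 and pFA-CMV plasmid carrying the hinge region and LBD of the human receptor. After 5 h, compound added in 0.1% DMSO, with 0.1% DMSO alone as untreated control. Dual-Glo luciferase read after 14−16 h; firefly/renilla normalized; duplicates, ≥2 independent experiments.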
row,Structure (SMILES),Activity
1,O=C(O)CCc1ncc(-c2ccccc2)o1,inactive
2,O=C(O)Cc1nc(-c2ccccc2)c(-c2ccccc2)o1,inactive
3,O=C(O)CCc1nc(-c2ccccc2)co1,inactive
4,NC(=O)CCc1nc(-c2ccccc2)c(-c2ccccc2)o1,inactive

# Biological target: T5, Retinoic acid receptor RXR-beta (Homo sapiens) (UniProt P28702)
# T5 sequence (whole entry): T2 sequence (P28702 whole entry)
# Experiment: Agonist activity at human RXRbeta transfected in human HEK293T cells co-expressing pFR/pRL-Luc at 30 uM incubated for 14 to 16 hrs by hybrid reporter gene assay
# Assay type: cell-based
# Conditions: time 14-16 hrs
# Procedure, shortened: as §1
row,Structure (SMILES),Activity
1,O=C(O)CCc1ncc(-c2ccccc2)o1,inactive
2,O=C(O)Cc1nc(-c2ccccc2)c(-c2ccccc2)o1,inactive
3,O=C(O)CCc1nc(-c2ccccc2)co1,inactive
4,NC(=O)CCc1nc(-c2ccccc2)c(-c2ccccc2)o1,inactive

# Biological target: T6, Retinoic acid receptor RXR-gamma (Homo sapiens) (UniProt P48443)
# T6 sequence (whole entry): T3 sequence (P48443 whole entry)
# Experiment: Agonist activity at human RXRgamma transfected in human HEK293T cells co-expressing pFR/pRL-Luc at 30 uM incubated for 14 to 16 hrs by hybrid reporter gene assay
# Assay type: cell-based
# Conditions: time 14-16 hrs
# Procedure, shortened: as §1
row,Structure (SMILES),Activity
1,O=C(O)CCc1ncc(-c2ccccc2)o1,inactive
2,O=C(O)Cc1nc(-c2ccccc2)c(-c2ccccc2)o1,inactive
3,O=C(O)CCc1nc(-c2ccccc2)co1,inactive
4,NC(=O)CCc1nc(-c2ccccc2)c(-c2ccccc2)o1,inactive

# Biological target: T6, Retinoic acid receptor RXR-gamma (Homo sapiens)
# Experiment: Agonist activity at human RXRgamma transfected in human HEK293T cells co-expressing pFR/pRL-Luc at 50 uM incubated for 14 to 16 hrs by hybrid reporter gene assay
# Assay type: cell-based
# Conditions: time 14-16 hrs
# Procedure, shortened: as §1
row,Structure (SMILES),Activity
1,O=C(O)CCCCc1nc(-c2ccccc2)c(-c2ccccc2)o1,inactive
2,O=C(O)CCc1nc(-c2ccccc2Cl)c(-c2ccccc2)o1,inactive
